According to ChEMBL document CHEMBL1240382, “Elucidation of the pharmacokinetic/pharmacodynamic determinant of colistin activity against Pseudomonas aeruginosa in murine thigh and lung infection models” (Antimicrob Agents Chemother, 2010):

Columns and labels:
[1] = fAUC/MIC in Pseudomonas aeruginosa PAO1 infected Swiss mouse lung infection model assessed as 3-log10 kill after 24 hrs; type: functional
In short: (§1)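 Unbound single-dose profiles superimposed to give 24-h fAUC (trapezoidal) per regimen, divided by MIC; log10 CFU per thigh or lung at 24 h fitted to inhibitory sigmoid Emax model by nonlinear least squares; fAUC/MIC for stasis (24-h count equal to treatment-start count) and 1-, 2-, 3-log10 kill derived from fitted parameters.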

Pseudomonas aeruginosa [2] = assay: Antimicrobial activity against Pseudomonas aeruginosa ATCC 27853 infected in neutropenic Swiss mouse thigh infection model assessed as reduction in bacterial burden relative to control; type: functional, organism-based; conditions: Thigh muscle
In short: (§2)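 Neutropenic thigh-infected Swiss mice; colistin (sulfate) s.c. started 2 h after inoculation, 5–40 mg/kg per dose every 3, 6, 8, 12 or 24 h (5–160 mg/kg/day), two mice per regimen. Killed 24 h after treatment start; each thigh homogenized and plated on nutrient agar; log10 CFU/thigh, lower count limit 100 CFU; change versus 2 h burden.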

[3] = fAUC/MIC in Pseudomonas aeruginosa isolate 19056 infected Swiss mouse thigh infection model after assessed as 1-log10 kill 24 hrs; type: functional
[4] = fAUC/MIC in Pseudomonas aeruginosa PAO1 infected Swiss mouse lung infection model assessed as 2-log10 kill after 24 hrs; type: functional; in short: as §1
Pseudomonas aeruginosa [5] = assay: Antimicrobial activity against Pseudomonas aeruginosa isolate 19056 in neutropenic Swiss mouse thigh infection model assessed as bacterial load in mouse thigh at 40 mg/kg, sc after 24 hrs; type: functional, organism-based; design: dose 40 mg/kg; in short: as §2
[6] = fAUC/MIC in Pseudomonas aeruginosa ATCC 27853 infected Swiss mouse thigh infection model assessed as 3-log10 kill after 24 hrs; type: functional; in short: as §1
[7] = fAUC/MIC in Pseudomonas aeruginosa isolate 19056 infected Swiss mouse lung infection model assessed as 3-log10 kill after 24 hrs; type: functional
Pseudomonas aeruginosa [8] = assay: Antimicrobial activity against Pseudomonas aeruginosa ATCC 27853 in neutropenic Swiss mouse thigh infection model assessed as bacterial load in mouse thigh after 2 hrs; type: functional, organism-based; conditions: Thigh muscle
In short: (§3)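 Thigh model: female Swiss mice (22–26 g) made neutropenic with cyclophosphamide i.p. (150 mg/kg day −4, 100 mg/kg day −1). Under isoflurane, ~10^7 CFU/ml early-log suspension injected i.m. (50 µl per posterior thigh). Untreated controls killed 2 h post-inoculation; thighs homogenized in saline, filtered, serially diluted, plated on nutrient agar, counted after 24 h at 37°C; log10 CFU/thigh.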

Pseudomonas aeruginosa [9] = assay: Antimicrobial activity against Pseudomonas aeruginosa PAO1 by broth microdilution method; type: functional, organism-based
In short: (§4)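 Colistin (sulfate) MIC by broth microdilution; strains stored in tryptone soy broth with 20% glycerol at −80°C and subcultured overnight on horse blood agar at 37°C before use.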

Pseudomonas aeruginosa [10] = assay: Antimicrobial activity against Pseudomonas aeruginosa isolate 19056 in neutropenic Swiss mouse lung infection model assessed as bacterial load in mouse thigh after 2 hrs; type: functional, organism-based
In short: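 Lung model: neutropenic Swiss mice under isoflurane given 50 µl of ~10^8 CFU/ml early-log suspension intranasally in ~10 µl portions, then held head-up 1 min. Untreated controls killed 2 h post-inoculation; lungs homogenized in 2 ml saline, viable counts by dilution plating on nutrient agar; lower limit 220 CFU/lung.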

[11] = fAUC/MIC in Pseudomonas aeruginosa isolate 19056 infected Swiss mouse thigh infection model after assessed as 3-log10 kill after 24 hrs; type: functional
[12] = fAUC/MIC in Pseudomonas aeruginosa ATCC 27853 infected Swiss mouse lung infection model assessed as 2-log10 kill after 24 hrs; type: functional; in short: as §1
[13] = fAUC/MIC in Pseudomonas aeruginosa PAO1 infected Swiss mouse lung infection model assessed as induction of static antimicrobial effect after 24 hrs; type: functional; in short: as §1
[14] = fAUC/MIC in Pseudomonas aeruginosa PAO1 infected Swiss mouse lung infection model assessed as 1-log10 kill after 24 hrs; type: functional; in short: as §1
[15] = fAUC/MIC in Pseudomonas aeruginosa ATCC 27853 infected Swiss mouse lung infection model assessed as 3-log10 kill after 24 hrs; type: functional; in short: as §1
[16] = fAUC/MIC in Pseudomonas aeruginosa ATCC 27853 infected Swiss mouse lung infection model assessed as induction of static antimicrobial effect after 24 hrs; type: functional; in short: as §1
[17] = fAUC/MIC in Pseudomonas aeruginosa isolate 19056 infected Swiss mouse thigh infection model after assessed as 2-log10 kill after 24 hrs; type: functional
Pseudomonas aeruginosa [18] = assay: Antimicrobial activity against Pseudomonas aeruginosa PAO1 in neutropenic Swiss mouse thigh infection model assessed as bacterial load in mouse thigh after 2 hrs; type: functional, organism-based; conditions: Thigh muscle; in short: as §3
[19] = fAUC/MIC in Pseudomonas aeruginosa isolate 19056 infected Swiss mouse lung infection model assessed as 2-log10 kill after 24 hrs; type: functional
Pseudomonas aeruginosa [20] = assay: Antimicrobial activity against Pseudomonas aeruginosa ATCC 27853 in neutropenic Swiss mouse lung infection model assessed as bacterial load in mouse thigh at 40 mg/kg, sc after 24 hrs; type: functional, organism-based; design: dose 40 mg/kg
In short: (§5)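 Neutropenic lung-infected Swiss mice; colistin (sulfate) s.c. from 2 h post-inoculation, 5–40 mg/kg per dose every 6, 8, 12 or 24 h. Killed 24 h after treatment start; lungs homogenized in saline and plated; log10 CFU/lung (limit 220 CFU); change versus 2 h burden.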

[21] = fAUC/MIC in Pseudomonas aeruginosa ATCC 27853 infected Swiss mouse thigh infection model assessed as induction of static antimicrobial effect after 24 hrs; type: functional; in short: as §1
[22] = fAUC/MIC in Pseudomonas aeruginosa ATCC 27853 infected Swiss mouse thigh infection model assessed as 1-log10 kill after 24 hrs; type: functional; in short: as §1
Pseudomonas aeruginosa [23] = assay: Antimicrobial activity against Pseudomonas aeruginosa PAO1 infected in neutropenic Swiss mouse lung infection model assessed as reduction in bacterial burden relative to control; type: functional, organism-based; in short: as §5
[24] = fAUC/MIC in Pseudomonas aeruginosa PAO1 infected Swiss mouse thigh infection model assessed as 2-log10 kill after 24 hrs; type: functional
Pseudomonas aeruginosa [25] = assay: Antimicrobial activity against Pseudomonas aeruginosa isolate 19056 in neutropenic Swiss mouse thigh infection model assessed as bacterial load in mouse thigh after 2 hrs; type: functional, organism-based; conditions: Thigh muscle; in short: as §3
[26] = fAUC/MIC in Pseudomonas aeruginosa PAO1 infected Swiss mouse thigh infection model assessed as 3-log10 kill after 24 hrs; type: functional
[27] = fAUC/MIC in Pseudomonas aeruginosa isolate 19056 infected Swiss mouse lung infection model assessed as 1-log10 kill after 24 hrs; type: functional
Pseudomonas aeruginosa [28] = assay: Antimicrobial activity against Pseudomonas aeruginosa ATCC 27853 in neutropenic Swiss mouse lung infection model assessed as bacterial load in mouse thigh after 2 hrs; type: functional, organism-based; conditions: Thigh muscle
[29] = fAUC/MIC in Pseudomonas aeruginosa ATCC 27853 infected Swiss mouse lung infection model assessed as 1-log10 kill after 24 hrs; type: functional; in short: as §1
Pseudomonas aeruginosa [30] = assay: Antimicrobial activity against Pseudomonas aeruginosa ATCC 27853 infected in neutropenic Swiss mouse lung infection model assessed as reduction in bacterial burden relative to control; type: functional, organism-based; in short: as §5
Pseudomonas aeruginosa [31] = assay: Antimicrobial activity against Pseudomonas aeruginosa ATCC 27853 by broth microdilution method; type: functional, organism-based; in short: as §4
[32] = fAUC/MIC in Pseudomonas aeruginosa isolate 19056 infected Swiss mouse thigh infection model assessed as induction of static antimicrobial effect after 24 hrs; type: functional
Pseudomonas aeruginosa [33] = assay: Antimicrobial activity against Pseudomonas aeruginosa PAO1 in neutropenic Swiss mouse lung infection model assessed as bacterial load in mouse thigh after 2 hrs; type: functional, organism-based; conditions: Thigh muscle
[34] = fAUC/MIC in Pseudomonas aeruginosa PAO1 infected Swiss mouse thigh infection model assessed as 1-log10 kill after 24 hrs; type: functional; in short: as §1
Pseudomonas aeruginosa [35] = assay: Antimicrobial activity against Pseudomonas aeruginosa PAO1 infected in neutropenic Swiss mouse thigh infection model assessed as reduction in bacterial burden relative to control; type: functional, organism-based; conditions: Thigh muscle; in short: as §2
Pseudomonas aeruginosa [36] = assay: Antimicrobial activity against Pseudomonas aeruginosa ATCC 27853 in neutropenic Swiss mouse thigh infection model assessed as bacterial load in mouse thigh at 40 mg/kg, sc after 24 hrs; type: functional, organism-based; design: dose 40 mg/kg; in short: as §2
[37] = fAUC/MIC in Pseudomonas aeruginosa PAO1 infected Swiss mouse thigh infection model assessed as induction of static antimicrobial effect after 24 hrs; type: functional
Pseudomonas aeruginosa [38] = assay: Antimicrobial activity against Pseudomonas aeruginosa isolate 19056 infected in neutropenic Swiss mouse thigh infection model assessed as reduction in bacterial burden relative to control; type: functional, organism-based; conditions: Thigh muscle; in short: as §2
Pseudomonas aeruginosa [39] = assay: Antimicrobial activity against Pseudomonas aeruginosa PAO1 in neutropenic Swiss mouse thigh infection model assessed as bacterial load in mouse thigh at 40 mg/kg, sc after 24 hrs; type: functional, organism-based; design: dose 40 mg/kg; in short: as §2
[40] = fAUC/MIC in Pseudomonas aeruginosa isolate 19056 infected Swiss mouse lung infection model assessed as induction of static antimicrobial effect after 24 hrs; type: functional
Pseudomonas aeruginosa [41] = assay: Antimicrobial activity against Pseudomonas aeruginosa isolate 19056 by broth microdilution method; type: functional, organism-based; in short: as §4
Pseudomonas aeruginosa [42] = assay: Antimicrobial activity against Pseudomonas aeruginosa PAO1 in neutropenic Swiss mouse lung infection model assessed as bacterial load in mouse thigh at 40 mg/kg, sc after 24 hrs; type: functional, organism-based; design: dose 40 mg/kg; in short: as §5
Pseudomonas aeruginosa [43] = assay: Antimicrobial activity against Pseudomonas aeruginosa isolate 19056 infected in neutropenic Swiss mouse lung infection model assessed as reduction in bacterial burden relative to control; type: functional, organism-based; in short: as §5
[44] = fAUC/MIC in Pseudomonas aeruginosa ATCC 27853 infected Swiss mouse thigh infection model assessed as 2-log10 kill after 24 hrs; type: functional; in short: as §1

COLISTIMETHATE SODIUM
fAUC/MIC [1]: 135 | Emax (log10 CFU/organ) (Pseudomonas aeruginosa [2]): 6.29 | fAUC/MIC [3]: 15.6 | fAUC/MIC [4]: 45.9 | log10cfu (Pseudomonas aeruginosa [5]): 3.69 | fAUC/MIC [6]: 55.1 | fAUC/MIC [7]: 141 | log10cfu (Pseudomonas aeruginosa [8]): 6.14 | MIC (Pseudomonas aeruginosa [9]): 1 µg/mL | log10cfu (Pseudomonas aeruginosa [10]): 6.43 | fAUC/MIC [11]: 53.3 | fAUC/MIC [12]: 37.9 | fAUC/MIC [13]: 5.42 | fAUC/MIC [14]: 16.7 | fAUC/MIC [15]: 105 | fAUC/MIC [16]: 6.43 | fAUC/MIC [17]: 27.6 | log10cfu (Pseudomonas aeruginosa [18]): 6.35 | fAUC/MIC [19]: 36.9 | log10cfu (Pseudomonas aeruginosa [20]): 3.58 | fAUC/MIC [21]: 17.3 | fAUC/MIC [22]: 22.7 | Emax (log10 CFU/organ) (Pseudomonas aeruginosa [23]): 7.36 | fAUC/MIC [24]: 36.1 | log10cfu (Pseudomonas aeruginosa [25]): 6.26 | fAUC/MIC [26]: 66.7 | fAUC/MIC [27]: 12.2 | log10cfu (Pseudomonas aeruginosa [28]): 6.64 | fAUC/MIC [29]: 15.6 | Emax (log10 CFU/organ) (Pseudomonas aeruginosa [30]): 7.58 | MIC (Pseudomonas aeruginosa [31]): 1 µg/mL | fAUC/MIC [32]: 8.34 | log10cfu (Pseudomonas aeruginosa [33]): 6.92 | fAUC/MIC [34]: 22.8 | Emax (log10 CFU/organ) (Pseudomonas aeruginosa [35]): 5.97 | log10cfu (Pseudomonas aeruginosa [36]): 3.17 | fAUC/MIC [37]: 14.4 | Emax (log10 CFU/organ) (Pseudomonas aeruginosa [38]): 6.23 | log10cfu (Pseudomonas aeruginosa [39]): 4.01 | fAUC/MIC [40]: 4.07 | MIC (Pseudomonas aeruginosa [41]): 0.5 µg/mL | log10cfu (Pseudomonas aeruginosa [42]): 3.09 | Emax (log10 CFU/organ) (Pseudomonas aeruginosa [43]): 6.86 | fAUC/MIC [44]: 31.2
